In ChEMBL document CHEMBL4513216, “Probing the Open Global Health Chemical Diversity Library for Multistage-Active Starting Points for Next-Generation Antimalarials” (ACS Infect Dis, 2020):

Assay: Toxicity liver stage against HepG2, at 10uM
Assay type: cell-based
Parameters: test concentration 10 uM, cell line HepG2-A16-CD81EGFP
Details: human, HepG2-A16-CD81EGFP cells; read-out: INHIBITION
Method in brief: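 Uninfected HepG2-A16-CD81EGFP cells, 3 × 10^3 per well, 1536-well, plated on prespotted compound at 10 μM final, parasite-free screening media added to match infected plates; puromycin 10 μM positive, DMSO 0.5% negative; run in parallel with 48 h PbLuc assay at 37 °C, 5% CO2; viability by CellTiter-Glo luminescence, normalized to controls.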

Cc1cccc(SC2CCN(Cc3nc(CC4CC4)no3)CC2)c1
cytotoxicity at 10 µM: -6.51%

O=C(NC[C@H]1Cn2c(-c3ccccc3)cnc2CO1)C1CC1
cytotoxicity at 10 µM: -3.01%

CC(C)NC(=O)[C@@H]1Cc2[nH]cnc2CN1CCCc1ccccc1
cytotoxicity at 10 µM: 10.1%

O[C@@H]1C[C@@H](c2nc(-c3cccnc3)no2)N(C2CCOCC2)C1
cytotoxicity at 10 µM: -4.03%

CC(=O)N1N=C(COc2ccc(C)cc2)OC1c1ccc(N(C)C)cc1 (stereo not drawn)
cytotoxicity at 10 µM: -3.33%

CC(=O)c1cn(CCC(=O)N[C@@H](CC(C)C)C(=O)O)c2ccccc12
cytotoxicity at 10 µM: 2.1%

COc1cccc(-c2nc(C)c(C(=O)N[C@@H](CCSC)C(=O)O)s2)c1
cytotoxicity at 10 µM: -1.64%

COc1cc(OC)c(C2CC(=O)Oc3cc(C)[nH]c(=O)c32)c(OC)c1 (stereo not drawn)
cytotoxicity at 10 µM: -6.24%

Cc1ccsc1C1CC(=O)Nc2c1cnn2C(C)C (stereo not drawn)
cytotoxicity at 10 µM: -7.7%

CSCC(C)(O)CNS(=O)(=O)c1ccc(F)cc1 (stereo not drawn)
cytotoxicity at 10 µM: -8.06%

Cc1cccc(OC2CCN(C(=O)c3ccc4c(c3)OCO4)CC2)n1
cytotoxicity at 10 µM: -5.51%

COc1cc(N2CC3(CCN(c4ncccn4)C3)C2)ncn1
cytotoxicity at 10 µM: 9.79%

CCS(=O)(=O)N1C[C@@H]2COC[C@@H](Cc3nc(C)no3)[C@@H]2C1
cytotoxicity at 10 µM: 9.04%

CN(C)Cc1nn(C)c2c1CN(C(=O)Nc1ccc(F)cc1)C2
cytotoxicity at 10 µM: 6.04%

COCCC1COC2(CCN(C(=O)C3CCC3)CC2)C1 (stereo not drawn)
cytotoxicity at 10 µM: 8.25%

O=C(c1ccc[nH]1)N1CCCC2(CCCN2Cc2cccnc2)C1 (stereo not drawn)
cytotoxicity at 10 µM: 3.83%

O=C(C1CC1)N1CC[C@H]2[C@@H]1CCC(=O)N2c1ccccc1
cytotoxicity at 10 µM: 10.8%

CCS(=O)(=O)NCC1OCCc2cn(CCOC)nc21 (stereo not drawn)
cytotoxicity at 10 µM: 9.43%

Cc1cccc(NC(=O)N2CCC3(CC(=O)N(c4ccsc4)C3)C2)c1 (stereo not drawn)
cytotoxicity at 10 µM: 6.47%

c1nc2c(c(C3CCOC3)n1)CCN(Cc1ccoc1)CC2 (stereo not drawn)
cytotoxicity at 10 µM: 7.01%

O=C(Cn1nc(N2CCOCC2)ccc1=O)Nc1nccs1
cytotoxicity at 10 µM: -1.47%

COc1ccc(Br)c(C(=O)NCC2CCN(C(=O)c3ccoc3)CC2)c1
cytotoxicity at 10 µM: -21.7%

Fc1cnc(N2CCO[C@H]3CN(CC4CCC4)C[C@H]32)nc1
cytotoxicity at 10 µM: -8.71%

O=C1NC2(CCc3ccccc31)CCN(C(=O)c1cccnc1)C2 (stereo not drawn)
cytotoxicity at 10 µM: 5.5%

CCS(=O)(=O)N1C[C@@H](O)[C@H](N(C)Cc2ccc(F)cc2)C1
cytotoxicity at 10 µM: 4.54%

CNc1nc(C2CCCN(C(=O)C(C)C)C2)nc2c1CN(C)CC2 (stereo not drawn)
cytotoxicity at 10 µM: -16.3%

CC1(C(=O)NC2CCCC2)CN(c2cnccn2)CCO1 (stereo not drawn)
cytotoxicity at 10 µM: -33.9%

CC(=O)N1CCN(CCOc2ccc(F)cc2)CC(C(N)=O)C1 (stereo not drawn)
cytotoxicity at 10 µM: -38.9%

CNC(=O)c1ccc(C2CCCN(C(=O)c3sc(C)nc3C)C2)nc1 (stereo not drawn)
cytotoxicity at 10 µM: -36.5%

CNc1cc(C)nc(C2CN(Cc3ccc(C)nc3)CCO2)c1 (stereo not drawn)
cytotoxicity at 10 µM: -2.29%

NC(=O)CN(Cc1cccc(Oc2ccccc2)c1)C(=O)C1CC1
cytotoxicity at 10 µM: 4.59%

Cc1ncccc1C(=O)Nc1cccc(C[S+](C)[O-])c1C (stereo not drawn)
cytotoxicity at 10 µM: 4.08%

COC(=O)c1cc(NCc2cscn2)ccc1C
cytotoxicity at 10 µM: 5.17%

Cn1nc2c(cc1=O)CN(CC(=O)NC1CCCCNC1=O)CC2 (stereo not drawn)
cytotoxicity at 10 µM: 1.9%

CCOCCS(=O)(=O)c1nnc(NCCOC)s1
cytotoxicity at 10 µM: -7.18%

CC(C)c1nn(C)cc1CNCc1cccc(N(C)C)c1
cytotoxicity at 10 µM: -0.509%

Cc1noc(C)c1CNC(=O)NCCC(=O)N1CCCc2ccccc21
cytotoxicity at 10 µM: -0.353%

CC(C)(C)C(=O)N1CCC(COCc2ccccc2)C1 (stereo not drawn)
cytotoxicity at 10 µM: 12.8%

CCc1cc(NCCCNS(C)(=O)=O)nc(-c2ccccn2)n1
cytotoxicity at 10 µM: 1.8%

Cc1csc(N2CCN(C(=O)c3cc(C4CC4)[nH]n3)CC2)n1
cytotoxicity at 10 µM: 3.34%

Cc1ccc(NC(=O)N2CCN(C(=O)CC3CCCC3)CC2)s1
cytotoxicity at 10 µM: 4.36%

Clc1cccc(N2CCC(NCc3cc[nH]n3)C2)c1 (stereo not drawn)
cytotoxicity at 10 µM: 4.01%

Cc1oc(NC(=O)C(C)N2CCN(C(=O)C3CC3)CC2)c(C#N)c1C (stereo not drawn)
cytotoxicity at 10 µM: -18.6%

Cc1cc(C)n(CC2CCCCN2CC(=O)Nc2ccncc2)n1 (stereo not drawn)
cytotoxicity at 10 µM: 8.69%

CC(C)NC(=O)NCCCc1cccc(F)c1
cytotoxicity at 10 µM: -0.0328%

CCOc1ccc(S(=O)(=O)NC(=O)c2c(C)noc2C(C)C)cc1
cytotoxicity at 10 µM: -3.08%

CNC(=O)CN(C)C(=O)Cc1csc(C(C)C)n1
cytotoxicity at 10 µM: -5.07%

CN(Cc1nccn1C)S(=O)(=O)c1cccc(C#N)c1
cytotoxicity at 10 µM: 15.1%

OC[C@@H](O)CN(CCC(F)(F)F)c1ncc(Br)cn1
cytotoxicity at 10 µM: -8.72%

O=C(NCCNc1ncccn1)c1scnc1Cl
cytotoxicity at 10 µM: -3.11%

CC(C#N)(NC(=O)COc1ccccc1Br)C1CC1 (stereo not drawn)
cytotoxicity at 10 µM: 7.45%

CC1c2cccn2CCN1S(=O)(=O)N1CCCCCC1 (stereo not drawn)
cytotoxicity at 10 µM: -2.3%

Cc1cc(NC(=O)Cn2nc(C)c(C#N)c2N)ccc1Br
cytotoxicity at 10 µM: -6.58%

CN(CCCc1cc(-c2ccccc2)n[nH]1)C(=O)CCCn1cncn1
cytotoxicity at 10 µM: -147%

CC(C)CCNC(=O)CCc1ccnc2ccccc12
cytotoxicity at 10 µM: -0.69%

CC(C)Cn1cnc(S(=O)(=O)NCCc2nnc3ccccn23)c1
cytotoxicity at 10 µM: 6.48%

CCc1ccc(C(=O)O)cc1S(=O)(=O)Nc1c(C)ccn(C)c1=O
cytotoxicity at 10 µM: 4.28%

CCCNC(=O)c1cccc(CNCc2csc(CC)n2)c1
cytotoxicity at 10 µM: -10.7%

CC1CCN(CC(O)CN2CCn3c(nnc3C3CC3)C2)CC1 (stereo not drawn)
cytotoxicity at 10 µM: -2.22%

O=C(NS(=O)(=O)c1cccc(F)c1)c1ccccc1F
cytotoxicity at 10 µM: 9.39%

Cn1c(N)nnc1SCC1OCCc2ccccc21 (stereo not drawn)
cytotoxicity at 10 µM: 0.355%

CC(=O)c1ccc(CNC(=O)c2cc(C#N)cn2C)nc1C
cytotoxicity at 10 µM: 5.44%

Cn1cc(N2C(=O)C[C@@H]3[C@@H]2CCN3C(=O)c2ccco2)cn1
cytotoxicity at 10 µM: -107%

CCn1c2c(ccc1=O)CC(NCc1cnn(C)c1)CC2 (stereo not drawn)
cytotoxicity at 10 µM: -102%

CC(=O)N1CCC2(CC1)CCN(C(=O)c1ccc(F)c(C(F)(F)F)c1)C2
cytotoxicity at 10 µM: -80%

CCN1CC(C(=O)NCc2ccc3c(c2)nc(C)n3C)CCC1=O (stereo not drawn)
cytotoxicity at 10 µM: -6.9%

CN(Cc1ccoc1)C(=O)C1(Oc2ccc(Cl)cc2)CCNCC1
cytotoxicity at 10 µM: 5.73%

O=C(NCCOCCO)c1cnc(-c2ccccc2)nc1O
cytotoxicity at 10 µM: 0.701%

O=C(CCCc1cn[nH]c1)N1C[C@H](CO)C[C@H](CN2CCCC2)C1
cytotoxicity at 10 µM: -10.2%

CN(C)S(=O)(=O)N1CCCC(c2nccn2Cc2cccnc2)C1 (stereo not drawn)
cytotoxicity at 10 µM: 4.61%

Cc1cc(C(=O)N2CCN[C@H](C)C2)c2ccc(F)cc2n1
cytotoxicity at 10 µM: 13.7%

CN1CCCC(CCC(=O)N2CCc3onc(C(=O)N(C)C)c3C2)C1 (stereo not drawn)
cytotoxicity at 10 µM: -11%

CSCc1noc(C2CCC(=O)N(CCCN3CCCC3=O)C2)n1 (stereo not drawn)
cytotoxicity at 10 µM: 3.59%

Cc1cc(C)n(CC(C)NC(=O)c2cc(CN3CCC(O)CC3)on2)n1 (stereo not drawn)
cytotoxicity at 10 µM: 0.873%

CSc1ccccc1C(=O)N1CCOC(CCN(C)C)C1 (stereo not drawn)
cytotoxicity at 10 µM: 7.46%

Cn1c(CN2CCC(O)CC2)nnc1C1CCCN(C(=O)C2CNC2)C1 (stereo not drawn)
cytotoxicity at 10 µM: 3.19%

COc1cccn(C(C)C(=O)NC2CCCC2)c1=O (stereo not drawn)
cytotoxicity at 10 µM: 5.32%

Cc1ccsc1[C@@H]1CCN(C(=O)Cn2cc3ccccc3n2)C[C@H]1O
cytotoxicity at 10 µM: -1.96%

CCn1c(C2CCCN(Cc3cc(OC)cc(OC)c3)C2)nn(C)c1=O (stereo not drawn)
cytotoxicity at 10 µM: 0.0264%

O=C(CCCc1cn[nH]c1)N1C[C@@H](CN2CCCC2)C[C@H](CO)C1
cytotoxicity at 10 µM: -8.96%

CN(C)S(=O)(=O)N1CC[C@]2(O)CCN(c3nccs3)C[C@@H]2C1
cytotoxicity at 10 µM: -13%

O=C(CCS(=O)(=O)c1ccccc1)NC1CCOC2(CCOCC2)C1 (stereo not drawn)
cytotoxicity at 10 µM: 7.56%

Cc1nc(O)cc(CNC(=O)CC[C@@H]2CCCN3CCCC[C@H]23)n1
cytotoxicity at 10 µM: 1.87%

CN1CCC(N(CCc2ccccc2)C(=O)c2ccc(C#N)nc2)CC1
cytotoxicity at 10 µM: -3.33%

COCc1nc(CNC2CCC3(CCNCC3)CC2)no1
cytotoxicity at 10 µM: -3.13%

O=C(Cc1ccc(O)c(Cl)c1)N1CCN(CC2CC2)[C@@H]2CS(=O)(=O)C[C@@H]21
cytotoxicity at 10 µM: 5.84%

COCc1nc(C(=O)NS(=O)(=O)c2c(C)c(C)cc(C)c2C)cs1
cytotoxicity at 10 µM: -8.01%

O=C(Nc1nncs1)NC1CCN(Cc2ccccc2)C1 (stereo not drawn)
cytotoxicity at 10 µM: -0.397%

COc1c(CNC2CCN(c3ncccn3)CC2)c(C(C)C)nn1C
cytotoxicity at 10 µM: -4.81%

CCCC(C)C(=O)N1CCC(n2cccc2C(=O)OC)CC1 (stereo not drawn)
cytotoxicity at 10 µM: -10%

CCOCc1nn(CC2CC2)c2c1CN(Cc1ccco1)CC2
cytotoxicity at 10 µM: 2.7%

CC(=O)N1CCOCC2(CN(Cc3ccccn3)CCO2)C1 (stereo not drawn)
cytotoxicity at 10 µM: -3.28%

CNC(=O)CN1CCO[C@H]2CN(C(=O)c3ccncc3F)C[C@H]21
cytotoxicity at 10 µM: -155%

O=C(c1ccncc1)N1CC[C@@H]2[C@@H](CC1)OCCN2c1cccnc1
cytotoxicity at 10 µM: 8.25%

O=C(Nc1cnccn1)[C@@H]1CCO[C@@H]2CCN(Cc3ccsc3)C[C@@H]21
cytotoxicity at 10 µM: -77.1%

c1ccc(CN2CCc3ncnc(-c4ccoc4)c3CC2)nc1
cytotoxicity at 10 µM: -79%

NC(=O)c1nc2c(s1)CCN(Cc1ccccc1)CC2
cytotoxicity at 10 µM: 9.61%

O=C(CO[C@@H]1CC[C@H]2[C@H]1OCCN2CC1CCOCC1)N1CCCC1
cytotoxicity at 10 µM: -11.6%

CCOC(=O)c1n[nH]cc1-c1cncn1CCn1nc(C)c(C)c1C
cytotoxicity at 10 µM: -35.3%

O=C(NCc1cnc2n1CCN(Cc1cccs1)C2)c1ccno1
cytotoxicity at 10 µM: -110%

N#Cc1cccc(C(=O)N2CC[C@H]3[C@H]2CCN3CC2CC2)c1
cytotoxicity at 10 µM: 3.03%

O=C(CCn1c(C(F)(F)F)cc2cccnc21)N1CCCC1
cytotoxicity at 10 µM: -21.5%

CC(C)CN1CCS(=O)(=O)[C@@H]2CCN(S(=O)(=O)C3CC3)CC[C@@H]21
cytotoxicity at 10 µM: 7.8%

CN(C)[C@H]1COC[C@@H]2CN(Cc3ccc4c(c3)OCO4)C[C@@H]21
cytotoxicity at 10 µM: 4.2%

CC(C)N(C)Cc1cncc2c1CCN(CC(=O)N(C)C)C2
cytotoxicity at 10 µM: -100%

Cc1cc(CN2C[C@@H]3CN(C(=O)c4ccco4)CCO[C@@H]3C2)no1
cytotoxicity at 10 µM: -141%

c1cnc(NCc2cncc3c2CCN(Cc2cccnc2)C3)nc1
cytotoxicity at 10 µM: -68.5%

O=S(=O)(C1CC1)N1CCc2ncnc(-c3ccncc3)c2CC1
cytotoxicity at 10 µM: -3.27%
